We go through 18 molecules from ChEMBL document CHEMBL4304748, “Design, Synthesis, and Biological Evaluation of a New Series of Carvedilol Derivatives That Protect Sensory Hair Cells from Aminoglycoside-Induced Damage by Blocking the Mechanoelectrical Transducer Channel” (J Med Chem, 2019).

pKd: −log10 of the molar value. The source made the active and inactive calls. The calls are words filed in the database; no cut-off is given here.

For data set [1], the species on record is Mus musculus. The experiment in a line: Inhibition of MET in CD-1 mouse cochlea outer hair cells assessed as reduction in MET currents at 10 uM measured at -160 mV to +80 mV membrane potential by patch clamp assay. The gist of the method:
(§1)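 OHC MET currents recorded before and during exposure to 10 μM compound. Fractional block taken as the current during exposure relative to the control current at each membrane potential.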

The species named for data set [2] is Mus musculus. The experiment in a line: Otoprotective activity against gentamicin-induced outer hair cell death in CD-1 mouse cochlea at 20 uM after 48 hrs by TRITC-phalloidin staining-based microscopic analysis relative to control. In kind it is functional. The method in brief:
(§2)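 Mouse cochlear cultures coincubated for 48 h with 5 μM gentamicin plus compound (5, 10 or 20 μM). OHCs counted in a 300 μm long segment of the mid-basal cochlea. Counts compared with 0.5% DMSO control and with gentamicin + 0.5% DMSO cultures.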

The species named for data set [3] is Mus musculus. The experiment in a line: Otoprotective activity against gentamicin-induced outer hair cell death in CD-1 mouse cochlea at 5 uM after 48 hrs by TRITC-phalloidin staining-based microscopic analysis relative to control. It counts as functional. The method in brief:
as §2

The species named for data set [4] is Mus musculus. The experiment in a line: Otoprotective activity against gentamicin-induced outer hair cell death in CD-1 mouse cochlea at 10 uM after 48 hrs by TRITC-phalloidin staining-based microscopic analysis relative to control. It counts as functional. The method in brief:
as §2

The species entered for data set [5] is Mus musculus. Kind of data set: Inhibition of MET in CD-1 mouse cochlea outer hair cells assessed as blockade of MET currents at 10 uM measured at -164 mV membrane potential by patch clamp assay relative to control. The gist of the method: as §1
The species named for data set [6] is Mus musculus. Kind of data set: Inhibition of MET in CD-1 mouse cochlea outer hair cells assessed as blockade of MET currents at 10 uM measured at -160 mV to +80 mV membrane potential by patch clamp assay relative to control. The gist of the method:
as §1
(In general: In patch-clamp work, channel activity is measured electrically.)

The nature of data set [7]: Cytotoxicity against CD-1 mouse cochlea assessed as induction of cell damage at 20 uM in presence of gentamicin after 48 hrs by confocal microscopic analysis. It counts as toxicity, tissue-based. The method in brief: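 Mouse cochlear cultures exposed 48 h to 5 μM gentamicin plus 20 μM compound, with 0.5% DMSO and gentamicin-only controls. Hair cells and bundle morphology imaged, including confocal imaging of IHC stereociliary bundles. OHC survival counted in a 300 μm segment of the mid-basal region.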

The nature of data set [8]: Binding affinity to MET in CD-1 mouse cochlea outer hair cells measured at -104 mV membrane potential by patch clamp assay. The method in brief: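 MET currents recorded from outer hair cells of mouse cochlear cultures before and during extracellular superfusion of compound at 1, 3 and 10 μM. Membrane potentials stepped from -164 to +96 mV. Currents normalized to the peak control current at +96 mV for each cell. Dose–response curves at each potential fitted with eq 1 to give KD and Hill coefficient.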

Data set [9] can be described thus: Binding affinity to MET in CD-1 mouse cochlear outer hair cells measured at -84 mV membrane potential in presence of calcium by patch clamp assay.

By inhibition is commonly meant the share of the control response that was lost under treatment. Regarding `COc1ccccc1OCCN(CCN1CCOCC1)CC(O)COc1cccc2[nH]c3ccccc3c12` (configuration not stated), in [1], the inhibition entry was “Active”. The outcome in data set [2] was Active. Also, the result in data set [3] was inactive.
As to `COc1ccccc1OCCN(CCOc1ccccc1OC)CC(O)COc1cccc2[nH]c3ccccc3c12` (configuration not stated), the outcome in data set [4] and in data set [3] was inactive. Also, the outcome in [2] was Active. For the same molecule, the inhibition entry in data set [5] was “Active”. In data set [6], the inhibition was 40%.
As to `COc1ccccc1OCCNC(=O)COc1cccc2[nH]c3ccccc3c12`, in [2], the outcome was inactive.
`COc1ccccc1OCCNCC(O)COc1ccc2c(c1)[nH]c1ccccc12` (configuration not stated): the Activity result in data set [7] was “Toxic”. In data set [2], the result was inactive.
With `Cn1cc(C(F)(F)F)nc1-c1ccc(OCC(O)CNCCOc2ccc(O)c(C(N)=O)c2)cc1` (configuration not stated), the result in data set [2] was inactive.
Turning to `COc1ccc(CCN(C)CCCC(C#N)(c2ccc(OC)c(OC)c2)C(C)C)cc1OC` (configuration not stated), the result in data set [2] was inactive.
As for `COc1ccccc1OCCCCCCOc1cccc2[nH]c3ccccc3c12`, the Activity result in data set [7] is listed as “Toxic”. Also, the result in [2] was inactive.
Turning to `OC(COc1cccc2[nH]c3ccccc3c12)CN1CCN(c2ccccc2)CC1` (configuration not stated), the result in data set [2] was inactive.
What is called pKd is the Kd on a negative log10 scale, so that one unit is a factor of ten. Take `COc1cc2c3cc1Oc1cc(ccc1O)C[C@@H]1c4c(cc(OC)c(O)c4Oc4ccc(cc4)C[C@@H]3N(C)CC2)CC[N+]1(C)C` [TUBOCURARINE]: in data set [8], the negative-log Kd (pKd) is 5.66.
For `COc1ccccc1N1CCN(CC(O)COc2cccc3ccccc23)CC1` (configuration not stated), the result in data set [4] was inactive. Besides, the inhibition result in [1] is “inactive”. In addition, the result in [2] was Active.
Consider `COc1ccccc1OCCNCCCCOc1cccc2[nH]c3ccccc3c12`, for which, in data set [7], the Activity result is listed as “Toxic”. Further, in data set [2], the outcome was inactive.
For `CCCCNCC(O)COc1cccc2[nH]c3ccccc3c12` (configuration not stated), the outcome in [4] and in [3] was inactive. Further, in data set [2], the outcome was Active. Also, in data set [5], the inhibition was in the range of 50 to 60%.
Turning to `CN[C@@H]1[C@H](O[C@H]2[C@H](O[C@@H]3[C@@H](O)[C@H](O)[C@@H](NC(=N)N)[C@H](O)[C@H]3NC(=N)N)O[C@@H](C)[C@]2(O)CO)O[C@@H](CO)[C@H](O)[C@H]1O`, in data set [9], the pKd was 5.15.
With `COc1ccccc1OCCNCC(O)COc1ccccc1OC` (configuration not stated), the inhibition result in data set [1] is “inactive”. The outcome in data set [2] was inactive.
As to `OC(CNCCOc1ccccc1)COc1cccc2[nH]c3ccccc3c12` (configuration not stated), in [7], the Activity result is on record as “Toxic”. Also, the outcome in [2] was inactive. The inhibition in [5] lay within 50 to 60%.
As for `OC(CNCCc1ccccc1)Cn1c2ccccc2c2ccccc21` (configuration not stated), the Activity entry in [7] is “Toxic”. In data set [2], the outcome was inactive.
On to `CC(C)NCC(O)COc1cccc2ccccc12` (configuration not stated), for which the outcome in [2] was inactive.
`COc1ccccc1OCCNCCOc1ccccc1OC`: the inhibition result in data set [1] was “inactive”. For the same molecule, the result in data set [2] was inactive.
